Source: ChEMBL document CHEMBL1125525, “5'-Azido-delta 8-THC: a novel photoaffinity label for the cannabinoid receptor” (1992)

Columns and labels:
Type in all cases: functional
Mus musculus [1] = test: Compound was evaluated by in vivo administration for its ability to produce hypothermia (change in temperature)
Procedure, shortened: (§1)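 Male ICR mice dosed intravenously; same animals scored for decreased locomotor activity (sedation), ring immobility (catalepsy), hypothermia and tail-flick antinociception. Dose-response data analysed by ANOVA; ED50 (mg/kg) with 95% confidence limits as potency, maximum effect as efficacy: percent inhibition of locomotion, change in °C for hypothermia, percent immobility for catalepsy, percent maximum possible effect on tail-flick latency.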

Mus musculus [2] = species on record: Mus musculus; test: Antinociception measured in terms of the maximum possible effect (MPE)on latency by mouse tail-flick assay; procedure, shortened: as §1
Mus musculus [3] = species on record: Mus musculus; test: Percent inhibition measured in terms of the maximum possible effect (MPE)on latency by mouse tail-flick assay; procedure, shortened: as §1
Mus musculus [4] = test: Induction of ring immobility (catalepsy), measured by in vivo administration of drug in mouse; procedure, shortened: as §1
Mus musculus [5] = test: Compound was evaluated by in vivo administration for Percent inhibition of locomotion in mice; procedure, shortened: as §1
Mus musculus [6] = test: Compound was evaluated by in vivo administration for its ability to produce sedation; procedure, shortened: as §1
Mus musculus [7] = test: Compound was evaluated by in vivo administration for percent inhibition of locomotion in mice; procedure, shortened: as §1

| SMILES | ED50 (Mus musculus [1]) [mg/kg] | ED50 (Mus musculus [2]) [mg/kg] | Inhibition (Mus musculus [3]) [%] | ED50 (Mus musculus [4]) [mg/kg] | Immobility (Mus musculus [4]) [%] | Inhibition (Mus musculus [5]) [%] | ED50 (Mus musculus [6]) [mg/kg] | Inhibition (Mus musculus [7]) [%] |
| --- | --- | --- | --- | --- | --- | --- | --- | --- |
| CC1=CC[C@@H]2[C@@H](C1)c1c(O)cc(CCCCCN=[N+]=[N-])cc1OC2(C)C | 0.8 | 0.1 | 100 | 0.8 | 57 | 73 | 0.2 |  |
| CCCCCc1cc(O)c2c(c1)OC(C)(C)[C@@H]1CC=C(C)C[C@@H]21 [DELTA-8-TETRAHYDROCANNABINOL] |  | 1.5 | 100 | 5.2 | 58 |  | 1.9 | 79 |
